Assay results from different studies.
Protocols differ between the studies behind these lines.
Cell line: A549
Read-out: cell growth or viability

SMILES | test | conditions | measurement | value
[NH2][Pt]([NH2])([Cl])[Cl] | SRB | – | GI50 | 4.9 µM
CCCCCCCCCCCCCCCCCCOc1ccccc1CC(=O)OCC[N+]1(C)CCOCC1 | SRB | 10 µM | inhibition | 37.4%
COc1ccc(NC(=O)NCc2cn(Cc3ccc(Cl)cc3)nn2)cc1 | CCK-8 | 20 µM, 72 h | viability | 71.9%
CCCCCCCCCCCCCCCCCCOc1ccccc1CC(=O)OCC[N+]1(C)CCCCC1 | SRB | 10 µM | inhibition | 57.8%
NCCC(=O)Nc1ccccc1/N=c1\cc(-c2ccc3oc(N)nc3c2)oc2ccccc12 | CCK-8 | 1 µM | inhibition | 14.5%
CCCCCCCCCCCCCCCCCCOc1ccccc1CC(=O)OCC[N+]1(C)CCCC1 | SRB | 10 µM | inhibition | 77%
O=C(Nc1ccccc1/N=c1\cc(-c2ccc3c(c2)OCCO3)oc2cc(F)ccc12)N1CCOCC1 | CCK-8 | 1 µM | inhibition | -4.17%
O=C(Nc1ccc(Cl)cc1)Nc1cccc(-c2cn(Cc3ccc(Cl)cc3)nn2)c1 | CCK-8 | 50 µM, 72 h | viability | 101%
O=C(Nc1ccc(Cl)cc1)Nc1cccc(-c2cn(Cc3cccc(Br)c3)nn2)c1 | CCK-8 | 50 µM, 72 h | viability | 145%
N#CSCc1cc(=O)oc2cc(O)ccc12 | SRB | – | GI50 | 5.8 µM
CCCCCCCCCCCCCCCCCCOc1cccc(CC(=O)OCCC[N+](C)(C)C)c1 | SRB | 10 µM | inhibition | 16.2%
COc1ccc2/c(=N/c3ccccc3NC(=O)N3CCOCC3)cc(-c3ccc4c(c3)OCCO4)oc2c1 | CCK-8 | 1 µM | inhibition | 2.09%
CCCCCCCCCCCCCCCCCCOCC(COP(=O)([O-])OCC[N+](C)(C)C)OC (stereo not shown) | SRB | 10 µM | inhibition | 2.5%
NCCC(=O)Nc1ccccc1/N=c1\cc(-c2ccc3nc(N)oc3c2)oc2ccc(O)cc12 | CCK-8 | 1 µM | inhibition | 13.9%
COc1ccc(NC(=O)NCc2cn(Cc3ccccc3C)nn2)cc1 | CCK-8 | 20 µM, 72 h | viability | 65.6%
O=C(NCc1cn(Cc2cccc(Cl)c2)nn1)Nc1ccc(Cl)cc1 | CCK-8 | 20 µM, 72 h | viability | 76.7%
Nc1nc2ccc(-c3c/c(=N\c4ccccc4NC(=O)C4CCNC4)c4ccccc4o3)cc2o1 (stereo not shown) | CCK-8 | 1 µM | inhibition | 22.7%
CCCCCCCCCCCCCCCCCCOc1cccc(CC(=O)OCC[N+](C)(C)C)c1 | SRB | 10 µM | inhibition | 8.12%
O=C(NCc1cn(Cc2ccc(Br)cc2)nn1)Nc1ccccc1Br | CCK-8 | 20 µM, 72 h | viability | 88.8%

SMILES | test | conditions | measurement | value
CCOc1ccc(-c2cc(C(=O)O)c(-c3ccc(Cl)cc3)o2)cc1 | MTT | 48 h | EC50 | 75 µM
O=C(Nc1ccc(Cl)cc1)Nc1ccc(-c2cn(Cc3ccc(Br)cc3)nn2)cc1 | CCK-8 | 20 µM, 72 h | viability | 69.1%
NCCC(=O)Nc1ccc(/N=c2\cc(-c3ccc4c(c3)OCO4)oc3ccccc23)cc1 | CCK-8 | 1 µM | inhibition | -1.6%
CCCCCCCCCCCCCCCCCCOc1ccc(CC(=O)OCC[N+]2(C)CCCC2)cc1 | SRB | 10 µM | inhibition | 2.78%
COc1ccc(NC(=O)NCc2cn(Cc3ccc(C)cc3)nn2)cc1 | CCK-8 | 50 µM, 72 h | viability | 71.5%
O=C(NCc1cn(Cc2ccc(Br)cc2)nn1)Nc1ccc(Cl)cc1 | CCK-8 | 20 µM, 72 h | viability | 102%
NCC(=O)Nc1ccccc1/N=c1\cc(-c2ccc3c(c2)OCO3)oc2ccccc12 | CCK-8 | 1 µM | inhibition | -5.88%
COc1ccc(NC(=O)Nc2ccc(-c3cn(Cc4ccc(C)cc4)nn3)cc2)cc1 | CCK-8 | 20 µM, 72 h | viability | 67.9%
O=C(Nc1ccc(-c2cn(Cc3ccc(Br)cc3)nn2)cc1)Nc1ccccc1Br | CCK-8 | 20 µM, 72 h | viability | 77.3%
Cc1c(Cl)c(=O)oc2cc(OCCCCSC#N)ccc12 | SRB | – | GI50 | 13 µM
CC(C)(C)[C@H](N)C(=O)Nc1ccccc1/N=c1\cc(-c2ccc3c(c2)OCO3)oc2ccccc12 | CCK-8 | 1 µM | inhibition | 3.13%
O=C(Nc1ccc(Cl)cc1)Nc1ccc(-c2cn(Cc3cccc(Cl)c3)nn2)cc1 | CCK-8 | 50 µM, 72 h | viability | 73.2%
COc1ccc(NC(=O)Nc2cccc(-c3cn(Cc4cccc(Cl)c4)nn3)c2)cc1 | CCK-8 | 20 µM, 72 h | viability | 141%
CCCCCCCCCCCCCCCCCCOc1ccccc1CC(=O)OCC[N+](C)(C)C | SRB | 10 µM | inhibition | 88.5%
COc1ccc(NC(=O)Nc2cccc(-c3cn(Cc4ccc(Cl)cc4)nn3)c2)cc1 | CCK-8 | 50 µM, 72 h | viability | 270%
O=C(Nc1ccc(Cl)cc1)Nc1ccc(-c2cn(Cc3ccc(Cl)cc3)nn2)cc1 | CCK-8 | 20 µM, 72 h | viability | 73.2%
COc1ccc(NC(=O)Nc2ccc(-c3cn(Cc4cccc(Cl)c4)nn3)cc2)cc1 | CCK-8 | 20 µM, 72 h | viability | 102%
CCC(=O)NCc1ccc(-c2cnc(C3CN(C(=O)c4ccc(NC(=O)[C@@H]5CC(C)(C)CN5)s4)C3)s2)c2ccccc12 | – | 14 days | GI50 | 0.46 µM
